Source: ChEMBL document CHEMBL4340565, “First-generation structure-activity relationship studies of 2,3,4,9-tetrahydro-1H-carbazol-1-amines as CpxA phosphatase inhibitors” (Bioorg Med Chem Lett, 2019)
Active and inactive are the calls of the source. The calls are words filed in the database; no cut-off is given here.

What was measured:
[1] = Drug uptake in Escherichia coli BW25113 at 16 to 128 ug/ml incubated for 1 to 40 mins by UHPLC-Q/TOF analysis; assay type: ADME
Outline: (§1)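 Isogenic E. coli strains: wild-type efflux or TolC-deficient (efflux-deficient), each with or without an arabinose-induced large outer-membrane pore (hyperporinated). Cells were incubated with increasing compound concentrations. Intracellular accumulation was measured by mass spectrometry after 1 and 40 min.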

[2] = Drug uptake in Escherichia coli BW25113 harboring tolC deletion mutant at 16 to 128 ug/ml incubated for 1 to 40 mins by UHPLC-Q/TOF analysis; assay type: ADME; outline: as §1
[3] = Inhibition of CpxA in Escherichia coli harboring lacZ reporter gene assessed as activation of CpxR incubated for 5 hrs by beta-galactosidase assay
Outline: (§2)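 Read-out is a CpxR-responsive lacZ reporter in a modified E. coli strain, measured as beta-galactosidase activity. Where potency is given it is an EC50. Values are mean ± SEM of at least three separate experiments, each run in triplicate. Compounds showing cytotoxicity or general stress-response activation were not scored.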

Escherichia coli [4] = test: Inhibition of CpxA in Escherichia coli harboring lacZ reporter gene assessed as activation of CpxR up to 80 uM incubated for 5 hrs by beta-galactosidase assay; outline: as §2
[5] = Drug uptake in Escherichia coli BW25113 deltatolCygiBCattTn7::mini-Tn7T-Kmr-araC-ParaBAD-fhuAdeltaCdelta4L at 16 to 128 ug/ml incubated for 1 to 40 mins by UHPLC-Q/TOF analysis; assay type: ADME; outline: as §1
[6] = Drug uptake in Escherichia coli BW25113 attTn7::mini-Tn7T-Kmrr-araC-ParaBAD-fhuAdeltaCdelta4L at 16 to 128 ug/ml incubated for 1 to 40 mins by UHPLC-Q/TOF analysis; assay type: ADME; outline: as §1
Escherichia coli [7] = test: Inhibition of CpxA phosphatase activity in Escherichia coli assessed as increase in the ratio of CpxR-P to CpxR at 10 uM incubated for 5 hrs by densitometric method
Outline: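 Wild-type and ΔcpxA E. coli were grown in medium with 0.4% glucose, with 0 or 10 μM compound. CpxR phosphorylation was resolved by Phos-Tag gel and Western blot. His6CpxR incubated with 0 or 20 mM acetyl phosphate served as a marker. The CpxR-P:CpxR ratio was quantified by densitometry, as average and standard deviation of 5 independent experiments.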

Compound	EC50 ([3]; read-out: EC50) [µM]	further results
Fc1ccc2[nH]c3c(c2c1)CCCC3		Drug uptake [1]: Active; Drug uptake [2]: Not Active
N[C@H](Cc1ccccc1)C(=O)Nc1ccc(F)cc1		inhibition (Escherichia coli [4]): inactive
CC(C)[C@@H](N)C(=O)Nc1ccc(F)c(F)c1		inhibition (Escherichia coli [4]): inactive
CCC(C)[C@@H](N)C(=O)Nc1ccc(F)cc1 (stereo not given in full)		inhibition (Escherichia coli [4]): inactive
CC(C)[C@@H](N)C(=O)Nc1ccc(F)cc1		inhibition (Escherichia coli [4]): inactive
C[C@@H](N)C(=O)Nc1ccc(F)c(F)c1		inhibition (Escherichia coli [4]): inactive
COc1ccc2[nH]c3c(c2c1)CCCC3N (racemic)	> 100	
NC1CCCc2c1[nH]c1c(F)cccc21 (racemic)	56.8	
OC1CCCc2c1[nH]c1ccccc21 (stereo not given)	> 100	
NC1CCCc2c1[nH]c1c(C(F)(F)F)cccc21 (racemic)	> 100	
NC1CCCc2c1[nH]c1cc(F)c(F)cc21 (racemic)	2.7	
O=[N+]([O-])c1ccc2[nH]c3c(c2c1)CCCC3	> 160	
NC1CCCc2c1[nH]c1cccc(F)c21 (racemic)	65.9	
NC1CCCc2c1[nH]c1cc(C(F)(F)F)ccc21 (racemic)		EC50 [3]: Nd(Toxic)
NC1CCCc2c1[nH]c1ccc(Br)cc21 (racemic)		EC50 [3]: Nd(Toxic)
C[C@@H](N)C(=O)Nc1ccc(F)cc1		inhibition (Escherichia coli [4]): inactive
N[C@@H]1CCCc2c1[nH]c1cc(F)c(F)cc21	1.1	

The next lines start with results.

EC50 ([3]; read-out: EC50) [µM]	Compound	further results
> 100	N[C@H]1CCCc2c1[nH]c1ccc(F)cc21	
11.9	NC1CCCc2c1[nH]c1cc(F)ccc21 (racemic)	
> 100	NC1CCCc2c1[nH]c1ccc(C(=O)O)cc21 (racemic)	
7.7	NC1CCCc2c1[nH]c1ccc(F)cc21 (racemic)	Drug uptake [1]: Active; Drug uptake [5]: Active; Drug uptake [2]: Active; Drug uptake [6]: Active
24.8	NC1CCCc2c1[nH]c1ccc([N+](=O)[O-])cc21 (racemic)	inhibition (Escherichia coli [7]): Active
> 100	COC(=O)c1ccc2[nH]c3c(c2c1)CCCC3N (racemic)	
10.9	NC1CCCc2c1[nH]c1ccc(Cl)cc21 (racemic)	
> 100	NC1CCCc2c1[nH]c1ccc(S(N)(=O)=O)cc21 (racemic)	
23.1	NC1CCCc2c1[nH]c1ccc(C(F)(F)F)cc21 (racemic)	
> 100	N#Cc1ccc2[nH]c3c(c2c1)CCCC3N (racemic)	
44.2	CC(N)c1cc2cc(Br)ccc2[nH]1 (stereo not given)	
30.2	NC1CCCc2c1[nH]c1ccccc21 (racemic)	
3.5	N[C@@H]1CCCc2c1[nH]c1ccc(F)cc21	inhibition (Escherichia coli [7]): Active
> 100	NC1CCCc2c1[nH]c1cccc(C(F)(F)F)c21 (racemic)	
34.1	Cc1ccc2[nH]c3c(c2c1)CCCC3N (racemic)	
79.5	NCc1cc2cc(F)ccc2[nH]1	
